In the EternaBench riboswitch data:

Tested on: MS2 coat protein
Assay: apparent Kd, MS2 coat protein; higher = weaker binding; RNA-MaP array; FMN 200 µM where present
Summary of the method: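 Designs were transcribed by stalled E. coli RNA polymerase on Illumina sequencing-chip clusters. They were titrated with SNAP-549-labelled MS2 coat protein from 0.7 or 1.5 nM, doubling to 3 µM, in 100 mM Tris-HCl pH 7.5, 80 mM KCl, 4 mM MgCl2, BSA, DTT, yeast tRNA and Tween-20, without and then with constant ligand. The apparent Kd is the median of filtered per-cluster fits after normalisation of green signal to red-channel RNA signal and control-cluster median Fmax.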

[1] = designed as: ON switch for flavin mononucleotide, no ligand
[2] = ligand present: flavin mononucleotide, designed as: ON switch for flavin mononucleotide
[3] = designed as: OFF switch for flavin mononucleotide, no ligand
[4] = ligand present: flavin mononucleotide, designed as: OFF switch for flavin mononucleotide

Sequence	apparent Kd [1]	apparent Kd [2]	apparent Kd [3]	apparent Kd [4]
AAGGUGCAGGUACAGGAUAUGUUGCUCGUAACAUGAGGAUCACCCAUGUACCUAUGAGAUUAAAUGCAGAAGGGUGCACACCAAA	792 nM	87.5 nM	–	–
GCCAGGGAUUCAGGAUAUAUUAGCCGAGGCCGCGUAGAAGGGAAAUCCUGACAUGAGGAUCACCCAUGUCGACCCGCCUUCCUC	28.5 nM	29.2 nM	–	–
UUAAUUAAUUAAUUAUACAUGAGGAUCACCCAUGUAAGUGAUCAGGAUAUCAGCUCGAAUAGAGCUGAGAAGGGAUACAUGUAA	199 nM	111 nM	–	–
GGAUGACAAAGUCAUCCAAUUCGAACAUGAGGAUCACCCAUGUAGGAUAUGGUACUCAAAGAGUACCAGAAGGACAUGUGCUUU	–	–	38.1 nM	145 nM
ACCAUUUACUAAUCCUCUAUACAUGAGGAUCACCCAUGUUUUGAGGAUAUCAUCGUUCGCCGCGUUGAGAAGGCAAAACAUUCG	–	–	18.7 nM	52.9 nM
CUGUUCACCAGUGGGCGACCACAUGAGGAUCACCCAUGUAGGGAGGAUAUGCCCGCGCAGCUGUAGCAGAAGGCCCUGCAAAUC	–	–	21.2 nM	125 nM
AGAUAGGACAGAGGAUAUACGUGCUAGAGAUACUAGCAAAAUUUCCUCACAUGAGGAUCACCCAUGUAGAAGGCUGUCCUAUCG	–	–	15.6 nM	436 nM
UUUUUACUUGUAGGAUAUGGAGACAUGAGGAUCACCCAUGUAUGAUAAGCUAAAUUAUGCUGUGGCCAGAAGGAUAUUAUUCUU	48.2 nM	53.7 nM	–	–
GGUUCGGGAGGAUAUGUGUUUUUGGACAUGAGGAUCACCCAUGUUUUCAUGUUUUUUCCCACAGAAGGUUUGGGCC	–	–	18.6 nM	22.9 nM
AUCCGGGCUAACAUGAGGAUCACCCAUGUGUUAUACUUAAUAUAGGAUAUGUUUAUACUUUUUGGGCAGAAGGAUGGCCCGGAU	83.1 nM	68.8 nM	–	–
AGCUGUGGCCGAGGAUAUCUAAUAAUCUCAACCGAAAUAUAAUCGGACAUGAGGAUCACCCAUGUAGAGAAGGCGGUCUCAGCA	–	–	36.2 nM	92.8 nM
GUAUUUUAAGUAAGGAUAUGCCUCUGGAAACGGAGGUAGAAGGUACAUGAGGAUCACCCAUGUUUCUCUUUUGG	–	–	16.3 nM	20.6 nM
UAAAUUUUAUGAUAUUAUGACAUUAGAAGGCUGUACAUGUUGAUACAUGAGGAUCACCCAUGUAUAGAGGAUAUAGACAAUUUU	–	–	31 nM	65.1 nM
AUUUUGUGAGGAUAUCAGGUGUGCUAGCGUACUGGUACAUCUGAGAAGGCACAUGAGGAUCACCCAUGUUUAUU	–	–	26.6 nM	60 nM
GAAUGUCGGGUAGGAUAUGACGUGCCACGGAGGUCAGAAGGGCCACGACAUGAGGAUCACCCAUGUACUGUAUUCCUUUUUCAA	–	–	22.9 nM	60.4 nM
CGGCUCUCAGGAUAUACCUCGGGUGGCCAACUGUUUCGUUUACAUGAGGAUCACCCAUGUAGAAGGGAGGGCAA	–	–	49.7 nM	27 nM
UUACUGCGAGGAUAUGCGAUCCAGACCAUGAUGUAAUUCCGACAUGAGGAUCACCCAUGUAGAAGGUGCAGUGG	–	–	22.4 nM	27.1 nM
AUACUCGUUGUGAGGAUAUCGUUUUCUUUACGGAUCGAGAAGGCACAUGAGGAUCACCCAUGUUUGACGUGAAU	–	–	33.7 nM	162 nM
GUCAUGUCAGGAUAUGCUUAUGGUGGGUGCUCAGACAUGAUGCAGAAGGGACAUGAGGAUCACCCAUGUACUGU	–	–	35.8 nM	60.9 nM
GUGGUACAUGAGGAUCACCCAUGUUAGGAUAUCGCGUGAGGUUUUACUUCCACACACACGAGAAGGGACGUCUU	–	–	44.3 nM	36.2 nM
AGUAACAGAGGAUAUACUAUUUUAUGUGUUUGUUAUUUUAAACAUGAGGAUCACCCAUGUAGAAGGCUGAAUAA	–	–	21.8 nM	24.1 nM

Sequence	apparent Kd [1]	apparent Kd [2]	apparent Kd [3]	apparent Kd [4]
AUUAUAUAGGAAGGAUAUAGAAUAUUAUUUUAACAUGAGGAUCACCCAUGUAACCUUAUGUGUAGCUAGAAGGUCCAUUUAUUA	–	–	97.5 nM	153 nM
AGAGUGUCAGGAUAUCCUGCUGUGCGGAAUAUGUAUUCACGGGAGAAGGGACAUGAGGAUCACCCAUGUUUGAG	–	–	20.6 nM	20.8 nM
AGCCAGGACGGGUGCCUGAGCGGGAGAAGGUACGAGGGAUCGUCUGGACAUGAGGAUCACCCAUGUAAGGAUAUCCCGCCUAUU	–	–	8.78 nM	18.1 nM
AGCGUGUAAGGAUAUACGUCGGACAGCAAAUGCUAUCCCUAGUAGAAGGUACAUGAGGAUCACCCAUGUGUCCA	–	–	22.9 nM	58.8 nM
AGCGAACAUGAGGAUCACCCAUGUGAAAAACAUAGAGGAUAUGUCGCAUGCGUGUAAAAGACAGAAGGCUAUCGCG	71.6 nM	33.9 nM	–	–
AUAAAACAUGAGGAUCACCCAUGUGAGGAUAUGCUAAAAUAAAAUAAAAUAAAAUAAUGCAGAAGGCACAAAUA	–	–	59.6 nM	74.6 nM
GCGUCAGAAUUAAUUGUGACAGACAGAAGGCAAUAGUUCAUGUCAGACAUGAGGAUCACCCAUGUUGAGGAUAUGUAUUUACUC	–	–	7.54 nM	8.35 nM
CAGUCUACAGGAUAUACAUGAGGAUCACCCAUGUAAAUUCACUUUCGGUAGUCUACAUGUAGAAGGGUAGACUG	–	–	125 nM	38.8 nM
AGCCUAGCAGGAUAUGCUCAAGAUUACAUGAGGAUCACCCAUGUGACUGGUUGUUGUCUUGCAGAAGGGCUAGGGA	–	–	20.6 nM	46.8 nM
GUAUUUGAAGUAAGGAUAUGCCUCUGGAAACGGAGGUAGAAGGUACAUGAGGAUCACCCAUGUUUCUCUUUUGG	–	–	16 nM	23.3 nM
AGCUGCAAUCAGAAGGAGUAGGGUACAUGAGGAUCACCCAUGUCCGAUGCUAGGAUAUGAAAGCAGACCCGUGGUACCAAUCCC	33.5 nM	7.39 nM	–	–
AUCAGCUCGUCAGGAUAUACGUCACUGCGUCAGCAGUGUAGUAAGAUCACAUGAGGAUCACCCAUGUAGAAGGGACGAGCUGAU	–	–	5.55 nM	12 nM
UGGUCAUGAUCAGGAUAUUAACAUGGGCUACAUUGAGAAGGGAUAGUGAGAUACGAACUGAACGACAUGAGGAUCACCCAUGUA	59.7 nM	44 nM	–	–
AACUUGCGCACAGGAUAUCCACGGAGCGGACGUGGAGAAGGGUGACAUGAGGAUCACCCAUGUACGUAAGUCUGGAUCACUUCC	116 nM	42.3 nM	–	–
AGUUCUUGUGAAGGAUAUACGGCGGGUCGCGCAGUAGAAGGUCACAUGAGGAUCACCCAUGUCGACAAUGUGCAGUAUCGACAA	–	–	135 nM	271 nM
AGCAUGUGAGGAUAUGCGGACUCCGGUAAAUCUGGAGUCCAGUAGAAGGCACAUGAGGAUCACCCAUGUGAUAA	–	–	98.3 nM	83.2 nM
AGAUAACAUGUAGGAUAUCGAGGCCUGAGGCCUCGAGAAGGACAUGAGGAUCACCCAUGUAGUUGUACUAUGGGAUCACGCACU	–	–	620 nM	186 nM
AGUCGGCGAGGAUAUACAUGAGGAUCACCCAUGUGAGAGAUAAAAGUGAGUUAGACAAGUAGAAGGCGCUGACA	–	–	59.7 nM	469 nM
CUGCCGUAGGAGAAGGACGGCGGGUUAUUUUUUUACAUGAGGAUCACCCAUGUAGGAUAUCCUACGUCAGGCAACCUACUACAG	–	–	6.36 nM	9.54 nM
GUACUGUAGUGAGGAUAUACGAGUGCGAUAGCACGGCGAUCCAUUUAUACAUGAGGAUCACCCAUGUAGAAGGCACUUCAGUAC	–	–	6.15 nM	65.6 nM
CUGAAGAUAUCAGGAUAUCUAUUUCCUACAUGAGGAUCACCCAUGUAGGUGAUCAGCCAAGUAAAGGAGAAGGGAUAUCUUUAG	32.3 nM	9.78 nM	–	–
